Screening data: PubChem, Broad Institute
Compounds with a hit are over-represented: about 3.2% of the library has one in this group of screens.
Cneo AK release: causes C. neoformans cell lysis; adenylate kinase release luminescence, 4 h; normalised: neutral wells 0, clomiphene wells 100; lysis activity, % at 15 µM; 360,000 tested, 0.2% active; AID 651654;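 active = mean lysis activity across replicates of at least 80%, whatever share of replicates individually reach that level; inactive = mean lysis activity below 80%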
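Schedule: static 4 h at 37 °C with compound, 1 h detection; system: C. neoformans cells; benchmarks: Clomiphene as positive control; buffer or medium: fresh YPD medium; measure: luminescence rise reflecting yeast cell lysis; measured by: luminescent adenylate kinase detection reagent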
AF4-AF9 inh: inhibitors of human MLL-AF4/AF9 interaction; inhibition, % at 10 µM; P42568; AID 651704; AlphaScreen, biotin-AF4 peptide binding to FLAG-AF9; 350,000 tested, 0.47% active;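 active = every replicate reaching a set inhibition limit, whatever the replicate mean, cut at about 25% in these data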
Target sequence (P42568 whole entry, looked up): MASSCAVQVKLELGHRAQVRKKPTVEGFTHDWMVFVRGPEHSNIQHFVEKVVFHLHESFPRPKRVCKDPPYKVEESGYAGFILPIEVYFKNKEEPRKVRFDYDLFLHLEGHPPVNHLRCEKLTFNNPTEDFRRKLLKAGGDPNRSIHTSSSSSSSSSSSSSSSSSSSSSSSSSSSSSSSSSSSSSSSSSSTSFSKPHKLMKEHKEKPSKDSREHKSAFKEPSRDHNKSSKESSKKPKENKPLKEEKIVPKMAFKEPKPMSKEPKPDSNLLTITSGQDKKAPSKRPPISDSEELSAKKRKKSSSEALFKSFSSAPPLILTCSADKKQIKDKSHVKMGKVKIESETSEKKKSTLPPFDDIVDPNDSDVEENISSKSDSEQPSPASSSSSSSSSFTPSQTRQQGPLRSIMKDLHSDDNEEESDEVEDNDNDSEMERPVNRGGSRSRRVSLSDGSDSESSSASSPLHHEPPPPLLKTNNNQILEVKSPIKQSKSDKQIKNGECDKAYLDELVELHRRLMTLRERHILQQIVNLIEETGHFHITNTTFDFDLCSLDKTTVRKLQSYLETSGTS
Ecoli rRNA inh: inhibitors of bacterial rRNA selective over humanized ribosomes; E. coli WT GFP vs humanized-ribosome RFP mutants, fluorescence, 24 h; hits give low values; DMSO median 0, no signal -100; GFP signal change (wild-type ribosome), % (test concentration not listed); 350,000 tested, 1.6% active; AID 720706;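 active = significant combined selectivity score with lowered wild-type GFP, culture density cut under 30%, mutant RFP and density less affected; inactive = any of these conditions unmet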
DENV2 CPE rescue: inhibitors of DENV2 cytopathic effect; DENV2-infected cells, cytopathic effect rescue, plate reader; CPE inhibition, % at 9.99 µM; 350,000 tested, 1.7% active; AID 651640; in the data active = CPE inhibition above about 20%, passing the limit was not always enough; tested in BHK-21 cells
PfHsp90 set2: reduces growth (ATP signal) of yeast expressing P. falciparum Hsp90; inhibition, % at 9.4 µM; 310,000 tested, 0.32% active; S. cerevisiae expressing PfHsp90, BacTiter-Glo ATP, 48 h; yeast lacking PDR1 and PDR3 efflux regulators;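 active = every replicate shows inhibition above about 80%, whatever the replicate mean, limit read from the data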
S100A4 inh HTS: inhibitors of human S100A4 binding to myosin IIA peptide; 360,000 tested, 0.14% active; P26447; S100A4/TAMRA-MyoIIA peptide fluorescence polarization; inhibition, % at 10.7 µM;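 active = mean inhibition of at least 70% across replicates, with every replicate also reaching that level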
Target sequence (P26447 whole entry, looked up): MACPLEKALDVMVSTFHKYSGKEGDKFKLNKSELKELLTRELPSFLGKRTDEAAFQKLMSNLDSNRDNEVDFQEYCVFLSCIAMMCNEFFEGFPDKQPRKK
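Test system – S100A4 monomer (human) · Compound – single-point compound testing · Schedule – 5 min incubation before reading · Probe or stimulus – TAMRA-labelled myosin IIA heavy-chain peptide probe, 5 nM · Benchmarks – neutral control DMSO, positive control TFP · Medium – Calcium-containing HEPES buffer, pH 7.2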
Hits are given with their value; . = inactive; / = not tested or not shown; ! = not confirmed by another sample.

SMILES | Cneo AK release | AF4-AF9 inh | Ecoli rRNA inh | DENV2 CPE rescue | PfHsp90 set2 | S100A4 inh HTS
COc1c(OC2OC(C(=O)O)C(O)C(O)C2O)cc(O)c2c(=O)cc(-c3ccccc3)oc12 (configuration not stated) | . | . | . | 25.4 | . | .
C[C@H]1CCCCO[C@@H](CN(C)C(=O)Nc2ccc(C(F)(F)F)cc2)[C@@H](C)CN([C@@H](C)CO)C(=O)c2cc(NC(=O)Cc3ccccc3)ccc2O1 | . | / | . | . | / | /
CCCNC(=O)C[C@@H]1CC[C@H]2[C@H](COc3ccc(NC(=O)Nc4cccc(C)c4)cc3C(=O)N2C)O1 | . | . | . | . | / | .
COc1ccc(NC(=O)Nc2ccc3c(c2)CC(=O)N([C@H](C)CO)C[C@@H](C)[C@H](CN(C)C(=O)NC(C)C)O3)cc1 | . | . | . | . | / | .
COc1cccc(CN(C)C[C@H]2OCc3ccccc3-c3c(n(C)c4ccccc34)C(=O)N([C@@H](C)CO)C[C@H]2C)c1 | / | . | . | . | / | .
O=C(O)c1ccc(-c2nc(-c3ccccc3)cs2)cc1 | / | . | -20 | . | . | .
CCc1cc(Cn2nc(-c3ccccc3C)cc2C(=O)O)on1 | . | / | . | 25 | / | .
OC[C@H]1[C@@H](c2ccc(-c3ccc(F)cc3)cc2)[C@@H]2CN(Cc3ccncc3)CCCCN12 | . | . | . | . | / | .
O=C(NCC[C@H]1CC[C@H](NC(=O)c2cnccn2)[C@@H](CO)O1)Nc1ccc(F)cc1 | . | . | . | 22.1 | / | .
CN(C)C(=O)c1ccc(NC(=O)COc2cccc(Oc3ccccc3)c2)cc1 | . | . | -27 | . | . | .
COc1ccc(-c2ccc([C@H]3[C@@H](CO)N4CCCCN(CC5CCOCC5)C[C@@H]34)cc2)cc1 | . | . | . | 24.1 | / | .
NNC(=O)C(=O)Nc1ccc(Cl)c(Cl)c1 | . | . | . | . | / | .
O=C(Nc1cc(F)ccc1F)N1CCN(c2ccnc3cc(Cl)ccc23)CC1 | / | . | -27.6 | . | . | .
COc1ccc(C(=O)Nc2cc(C(=O)O)cc(C(=O)O)c2)cc1Cl | / | . | . | . | . | .
C[C@@H]1CN([C@H](C)CO)C(=O)Cc2cc(NC(=O)Nc3ccccc3)ccc2O[C@H]1CN(C)S(=O)(=O)c1cn(C)cn1 | . | . | . | 61.7 | / | .
Cc1cc(C(=O)Nc2cccc3c2O[C@@H](CN(C)S(=O)(=O)c2ccccc2)[C@@H](C)CN([C@@H](C)CO)C3=O)n(C)n1 | 103.9 | . | . | . | / | .
CC(C)(C)NC(=O)NC(=O)C[n+]1ccc(Cc2ccc([N+](=O)[O-])cc2)cc1 | . | . | -14.5 | . | . | .
CC(C)(C)OC(=O)N1CCC[C@@H]1C(=O)NCc1ccccc1 | / | . | . | . | / | .
Cc1c(CCC(=O)O)c(=O)oc2c(C)c3occ(-c4ccc(Br)cc4)c3cc12 | . | . | -15.7 | . | . | .
C(#Cc1ccccc1)C[N+]1(CC#Cc2ccccc2)CCCC1 | . | . | -44 | . | . | .
C/C=C/c1cnc2c(c1)C(=O)N([C@@H](C)CO)C[C@H](C)[C@@H](CN(C)C(=O)C1CCOCC1)O2 | . | . | . | . | / | .
CCC(=O)N1C[C@@H](O)COC[C@@H]2O[C@H](CC(=O)NCc3ccccc3Cl)CC[C@H]21 | . | / | . | . | / | /
CCC(=O)N[C@@H]1C=C[C@H](CC(=O)NCC2CCCCC2)O[C@H]1CO | 87.1 | . | . | . | / | .
C[C@@H]1CN([C@@H](C)CO)C(=O)CCCn2cc(nn2)CO[C@H]1CN(C)C(=O)Nc1cccc(F)c1 | . | . | . | 87.2! | / | .
CC1(C)CC(N2CCCCC2)=CC(=[N+]2CCCCC2)C1 | . | . | -37 | . | . | .
SMILES | Cneo AK release | AF4-AF9 inh | Ecoli rRNA inh | DENV2 CPE rescue | PfHsp90 set2 | S100A4 inh HTS
O=C(C[C@@H]1CC[C@@H]2[C@H](COC[C@H](O)CN2CC2CCCC2)O1)NCc1ccc(Cl)cc1 | / | . | . | . | / | .
COc1ccc(NC(=O)/C(Cl)=C(/Cl)S(=O)Cc2ccc(Cl)cc2)cn1 (configuration not stated) | / | . | . | . | 106 | .
CN1CC(c2ccccc2)Oc2ccccc2C1=S (configuration not stated) | / | . | -36.2 | . | . | .
CC(NC(=O)C12CC3CC(CC(C3)C1)C2)C(=O)N/N=C/C1=C(N2CCOCC2)C(=C\c2ccccc2)/CC1 (configuration not stated) | . | . | . | 133.4 | . | .
N#C[C@@H]1[C@@H](c2ccc(C#CC3CCCCC3)cc2)[C@H](CO)N1C(=O)Nc1ccc(F)cc1 | / | . | . | . | / | .
CC(C)NC(=O)N1C[C@@H]2[C@H](c3ccccc31)[C@@H](CO)N2C(=O)C1CCCC1 | . | . | . | . | / | .
Cc1noc(C)c1NC(=O)Nc1ccc2c(c1)CC(=O)N([C@@H](C)CO)C[C@@H](C)[C@H](CN(C)S(C)(=O)=O)O2 | / | . | . | . | / | .
CO[C@H]1CN(C)C(=O)c2cc(NC(=O)NC(C)C)ccc2OC[C@H](C)NC[C@@H]1C | . | / | . | / | / | /
O=C1/C(=C/c2cccs2)SC(=S)N1NS(=O)(=O)c1ccccc1 | . | . | -26.6 | . | . | .
CSc1nc2ccc(Cl)cc2[nH]1 | . | / | / | / | / | /
C[C@H]1CN([C@@H](C)CO)C(=O)c2ccccc2-c2ccccc2CO[C@@H]1CN(C)Cc1ccncc1 | . | . | . | . | / | .
C[C@H]1CCCCO[C@@H](CN(C)Cc2ccc(C(=O)O)cc2)[C@@H](C)CN([C@@H](C)CO)C(=O)c2cc(NC(=O)CCCN(C)C)ccc2O1 | . | . | . | . | / | .
CCC(=O)N[C@@H]1C=C[C@H](CC(=O)OC)O[C@@H]1CO | . | . | . | . | / | .
COc1ccccc1-c1ccc2n(c1=O)C[C@H]1[C@H](CO)[C@@H](C(=O)NC3CCC3)N(C(=O)C3CCC3)[C@@H]21 | . | . | . | . | / | .
Cc1cc2oc(C(=O)N(Cc3cccs3)C3CCS(=O)(=O)C3)cc(=O)c2cc1Cl (configuration not stated) | . | . | -21.3 | . | . | .
C[C@H]1CN([C@@H](C)CO)C(=O)c2cc(NC(=O)c3ccncc3)ccc2O[C@H]1CN(C)C(=O)Nc1ccccc1 | . | . | . | 64 | / | .
COc1ccc2oc(C(=O)OC(C)C(=O)N3CCC(C)CC3)c(C)c2c1 (configuration not stated) | . | . | / | 34.1 | . | .
O=C(C[C@@H]1CC[C@H]2[C@@H](COC[C@H](O)CN2S(=O)(=O)c2ccccc2)O1)NCC1CCCCC1 | . | 39 | . | . | / | .
CO[C@@H]1CN(C)C(=O)c2cc(NC(=O)C3CC3)ccc2OC[C@@H](C)N(Cc2cncnc2)C[C@H]1C | . | . | . | . | / | .
CO[C@@H]1CN(C)C(=O)c2ccc(NC(=O)Nc3ccc(C(F)(F)F)cc3)cc2OC[C@@H](C)NC[C@@H]1C | / | . | . | . | / | .
